How the values were obtained:
Type in all cases: functional
[1] = Ratio of antagonist activity at human H2R-Gsalpha fusion protein to guinea pig H2R-Gsalpha fusion protein expressed in sf9 cells
[2] = Antagonist activity at guinea pig H2R-Gsalpha fusion protein expressed in sf9 cells by GTPase assay; conditions: Cavia porcellus
In short: (§1)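 Inhibition of histamine-stimulated high-affinity GTP hydrolysis in Sf9 membranes expressing hH2R-Gsα or gpH2R-Gsα fusion proteins. KB came from non-linear curve fitting. Means SD of three experiments.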

[3] = Antagonist activity at human H2R-Gsalpha fusion protein expressed in sf9 cells by GTPase assay; in short: as §1
[4] = biological target: Histamine H1 receptor (Homo sapiens) (UniProt P35367); test: Antagonist activity at human recombinant H1R expressed in sf9 cells assessed as inhibition of histamine-stimulated GTP hydrolysis
Sequence of Histamine H1 receptor (Homo sapiens) (P35367 whole entry): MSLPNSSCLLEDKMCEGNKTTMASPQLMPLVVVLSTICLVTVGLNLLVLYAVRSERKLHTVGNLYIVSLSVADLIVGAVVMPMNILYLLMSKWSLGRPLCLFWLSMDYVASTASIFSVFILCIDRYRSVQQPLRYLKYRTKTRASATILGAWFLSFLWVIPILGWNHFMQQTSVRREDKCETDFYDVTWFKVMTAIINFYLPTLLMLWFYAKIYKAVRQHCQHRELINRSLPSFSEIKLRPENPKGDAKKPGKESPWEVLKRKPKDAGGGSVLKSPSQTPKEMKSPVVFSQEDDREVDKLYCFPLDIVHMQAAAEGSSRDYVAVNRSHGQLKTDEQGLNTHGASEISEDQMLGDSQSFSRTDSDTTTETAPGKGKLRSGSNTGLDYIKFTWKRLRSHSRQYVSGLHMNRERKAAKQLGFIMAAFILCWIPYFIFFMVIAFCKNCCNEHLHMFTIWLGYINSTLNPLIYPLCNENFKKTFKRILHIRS

Histamine H2 receptor [5] = biological target: T1, Histamine H2 receptor (Homo sapiens, UniProt P25021); test: Agonist activity at human H2R
T1 sequence (P25021 whole entry, the tested form may be a part): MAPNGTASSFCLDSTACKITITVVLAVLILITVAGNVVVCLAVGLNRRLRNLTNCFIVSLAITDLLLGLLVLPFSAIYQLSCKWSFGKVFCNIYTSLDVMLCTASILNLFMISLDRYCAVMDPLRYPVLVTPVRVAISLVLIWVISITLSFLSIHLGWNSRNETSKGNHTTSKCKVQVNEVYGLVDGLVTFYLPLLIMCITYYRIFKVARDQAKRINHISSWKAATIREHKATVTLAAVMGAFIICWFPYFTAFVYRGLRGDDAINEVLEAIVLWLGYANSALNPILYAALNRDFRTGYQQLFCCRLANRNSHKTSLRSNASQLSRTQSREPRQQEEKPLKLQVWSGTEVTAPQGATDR
In short: (§2)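 GTPase activity in Sf9 insect cell membranes expressing hH2R-GsαS or gpH2R-GsαS fusion proteins. Curves were fitted by non-linear regression. Means SD of three experiments.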

Histamine H2 receptor [6] = biological target: Histamine H2 receptor (Cavia porcellus, UniProt P47747); test: Agonist activity at guinea pig H2R; in short: as §2
Sequence of Histamine H2 receptor (Cavia porcellus, UniProt P47747) (P47747 whole entry): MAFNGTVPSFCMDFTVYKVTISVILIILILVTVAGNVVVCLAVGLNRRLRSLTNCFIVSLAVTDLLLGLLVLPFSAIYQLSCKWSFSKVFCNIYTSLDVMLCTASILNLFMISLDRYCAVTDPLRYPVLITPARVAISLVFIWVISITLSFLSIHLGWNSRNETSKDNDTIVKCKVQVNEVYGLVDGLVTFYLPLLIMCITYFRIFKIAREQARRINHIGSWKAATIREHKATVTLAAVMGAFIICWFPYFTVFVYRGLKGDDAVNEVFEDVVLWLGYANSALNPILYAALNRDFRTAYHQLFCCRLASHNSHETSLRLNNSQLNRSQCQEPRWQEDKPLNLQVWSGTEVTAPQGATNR

[7] = biological target: Histamine H2 receptor (Cavia porcellus) (UniProt P47747); test: Binding affinity to guinea pig H2R expressed in sf9 cells by adenylyl cyclase assay
Sequence of Histamine H2 receptor (Cavia porcellus) (P47747 whole entry): as above

Histamine H2 receptor [8] = biological target: T1, Histamine H2 receptor; test: Binding affinity to human H2R expressed in sf9 cells by adenylyl cyclase assay
[9] = biological target: Histamine H2 receptor (Cavia porcellus) (UniProt P47747); test: Agonist activity at guinea pig H2R relative to histamine; in short: as §2
Histamine H2 receptor [10] = biological target: T1, Histamine H2 receptor; test: Agonist activity at human H2R relative to histamine; in short: as §2

| SMILES | Kb [4] | EC50 (Histamine H2 receptor [5]) | EC50 (Histamine H2 receptor [6]) | Kb [7] | Kb (Histamine H2 receptor [8]) | Efficacy [9] | Activity ([7]; filed as partial agonist) | Activity (Histamine H2 receptor [8]; filed as partial agonist) | Efficacy (Histamine H2 receptor [10]) | Ratio [1] | Kb [2] | Kb [3] |
| --- | --- | --- | --- | --- | --- | --- | --- | --- | --- | --- | --- | --- |
| N#CN/C(=N\CCN)NCCCOc1cccc(CN2CCCCC2)c1 | > 30 µM | – | – | – | – | – | – | – | – | 4.04 | 2300 nM | 9300 nM |
| N#CN/C(=N\CCNC(=O)c1ccc(N)cc1)NCCCOc1cccc(CN2CCCCC2)c1.O=C(O)C(=O)O [AMINOPOTENTIDINE OXALATE] | – | – | – | – | – | – | – | – | – | 0.79 | 280 nM | 220 nM |
| N#CN/C(=N\CCCCCCNC(=O)CCCCCNC(=O)COc1ccc(/C=C/C2=[N+]3C(=Cc4ccc(-c5ccc[nH]5)n4[B-]3(F)F)C=C2)cc1)NCCCOc1cccc(CN2CCCCC2)c1 | > 30 µM | – | – | – | – | – | – | – | – | 1.37 | 190 nM | 260 nM |
| CC1(C)C(/C=C/C=C/C=C2/N(CCCCCC(=O)NCC/N=C(\NC#N)NCCCOc3cccc(CN4CCCCC4)c3)c3ccccc3C2(C)C)=[N+](CCCCS(=O)(=O)[O-])c2ccccc21 | > 30 µM | – | – | – | – | 65% | Partial agonist | Partial agonist | 58% | 0.81 | 58 nM | 47 nM |

The next lines start with results.

| Kb [4] | EC50 (Histamine H2 receptor [5]) | EC50 (Histamine H2 receptor [6]) | Kb [7] | Kb (Histamine H2 receptor [8]) | Efficacy [9] | Activity ([7]; filed as partial agonist) | Activity (Histamine H2 receptor [8]; filed as partial agonist) | Efficacy (Histamine H2 receptor [10]) | SMILES | Ratio [1] | Kb [2] | Kb [3] |
| --- | --- | --- | --- | --- | --- | --- | --- | --- | --- | --- | --- | --- |
| – | 160 nM | 90 nM | – | – | – | – | – | – | CC1(C)C(=CC=CC=CC2=[N+](CCCCS(=O)(=O)[O-])c3ccccc3C2(C)C)N(CCCCCC(=O)NCCN=C(NC#N)NCCCOc2cccc(CN3CCCCC3)c2)c2ccccc21 | – | – | – |
| > 30 µM | – | – | – | – | – | – | – | – | O=C(CCCCCNC(=O)COc1ccc(/C=C/C2=[N+]3C(=Cc4ccc(-c5ccc[nH]5)n4[B-]3(F)F)C=C2)cc1)NCCCOc1cccc(CN2CCCCC2)c1 | 4.27 | 150 nM | 640 nM |
| > 30 µM | – | – | 33 nM | 2500 nM | – | – | – | – | N#CN/C(=N\CCCCCCN)NCCCOc1cccc(CN2CCCCC2)c1 | 24 | 75 nM | 1800 nM |
| > 30 µM | – | – | – | – | – | – | – | – | NCCCOc1cccc(CN2CCCCC2)c1 | 2.2 | 6800 nM | 15000 nM |

— ChEMBL document CHEMBL1146852, “Synthesis and pharmacological characterization of novel fluorescent histamine H2-receptor ligands derived from aminopotentidine” (Bioorg Med Chem Lett, 2006)
